Assay: Antiproliferative activity against human MDA231 cells after 72 hrs by MTT assay
Assay type: functional, cell-based
Conditions: MDA-MB-231, 72 h
In short: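 MTT read-out on MDA-231 cells. 1×10^3 exponentially growing cells seeded and incubated 24, 48 and 72 h. Medium replaced with 1 mg/mL MTT for 3–4 h at 37 °C.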

SMILES	IC50 [µM]
O=c1c2ccccc2[se]n1[C@@H]1O[C@H](CO)[C@H](O)[C@H](O)[C@H]1O	> 100
CC(=O)OC[C@H]1O[C@@H](n2[se]c3ccccc3c2=O)[C@H](OC(C)=O)[C@@H](OC(C)=O)[C@H]1OC(C)=O	21
O=c1c2ccccc2[se]n1[C@@H]1O[C@H](CO)[C@@H](O[C@@H]2O[C@H](CO)[C@H](O)[C@H](O)[C@H]2O)[C@H](O)[C@H]1O	> 100
CC(=O)OC[C@H]1O[C@@H](n2[se]c3ccccc3c2=O)[C@H](OC(C)=O)[C@@H](OC(C)=O)[C@@H]1O[C@@H]1O[C@H](COC(C)=O)[C@@H](OC(C)=O)[C@H](OC(C)=O)[C@H]1OC(C)=O	20
O=c1c2ccccc2[se]n1[C@@H]1O[C@H](CO)[C@@H](O[C@@H]2O[C@H](CO)[C@@H](O)[C@H](O)[C@H]2O)[C@H](O)[C@H]1O	> 100
CC(=O)OC[C@H]1O[C@@H](OCCn2[se]c3ccccc3c2=O)[C@H](OC(C)=O)[C@@H](OC(C)=O)[C@@H]1OC(C)=O	35
O=c1c2ccccc2[se]n1CCO[C@@H]1O[C@H](CO)[C@@H](O)[C@H](O)[C@H]1O	> 100

Source: ChEMBL document CHEMBL1938284, “Synthesis and biological activity of novel organoselenium derivatives targeting multiple kinases and capable of inhibiting cancer progression to metastases” (Eur J Med Chem, 2012)
